Measured values as given in ChEMBL document CHEMBL1671684, “In vitro resistance profile of the hepatitis C virus NS3/4A protease inhibitor TMC435” (Antimicrob Agents Chemother, 2010).
pEC50: −log10 of the molar value.

Legend:
Hepatitis C virus [1] = experiment: Ratio of EC50 for Hepatitis C virus subtype 1b expressing NS3 F43I mutant to EC50 for Hepatitis C virus subtype 1b expressing WT NS3 infected in HuH7 cells after 48 hrs by luciferase reporter assay; format: functional, Hepacivirus hominis, genotype 1b, Huh-7
Outline: (§1)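 Transient replicon assay: site-directed single or multiple NS3 mutations engineered into genotype 1b (con1, clone ET) subgenomic bicistronic replicon with luciferase reporter and adaptive mutations E1202G, T1280I, K1846T. Huh7-lunet cells electroporated with 10 μg wild-type or mutant replicon RNA, seeded 4,000 cells/well with nine-point inhibitor dilution; 48 h, 37°C, 5% CO2; luminescence read-out. EC50 as median of individual experiments; fold change versus parental replicon EC50.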

Hepatitis C virus [2] = experiment: Antiviral activity against Hepatitis C virus subtype 1b expressing NS3 A156T mutant infected in HuH7 cells after 48 hrs by luciferase reporter assay; format: functional, organism-based, Hepacivirus hominis; conditions: genotype 1b, Huh-7, 48 h
Outline: (§2)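 Genotype 1b con1 subgenomic bicistronic replicon (clone ET) with luciferase reporter and adaptive mutations E1202G, T1280I, K1846T, carrying site-directed NS3 single or double mutations. 10 μg wild-type or mutant replicon RNA electroporated into Huh7-lunet cells, seeded 4,000 cells/well over a nine-point inhibitor dilution series, 48 h at 37°C, 5% CO2, then luminescence read. EC50 taken as median of individual experiments; fold change relative to parental replicon EC50.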

Hepatitis C virus [3] = experiment: Antiviral activity against Hepatitis C virus subtype 1b expressing NS3 F43S mutant infected in HuH7 cells after 48 hrs by luciferase reporter assay; format: functional, organism-based, Hepacivirus hominis; conditions: genotype 1b, Huh-7, 48 h; outline: as §2
Hepatitis C virus [4] = experiment: Ratio of EC50 for Hepatitis C virus subtype 1b expressing NS3 D168A mutant to EC50 for Hepatitis C virus subtype 1b expressing WT NS3 infected in HuH7 cells after 48 hrs by luciferase reporter assay; format: functional, Hepacivirus hominis, genotype 1b, Huh-7; outline: as §2
Hepatitis C virus [5] = experiment: Ratio of EC50 for Hepatitis C virus subtype 1b expressing NS3 D168Y mutant to EC50 for Hepatitis C virus subtype 1b expressing WT NS3 infected in HuH7 cells after 48 hrs by luciferase reporter assay; format: functional, Hepacivirus hominis, genotype 1b, Huh-7; outline: as §1
Hepatitis C virus [6] = experiment: Antiviral activity against Hepatitis C virus subtype 1b expressing NS3 Q80R mutant infected in HuH7 cells after 48 hrs by luciferase reporter assay; format: functional, organism-based, Hepacivirus hominis; conditions: genotype 1b, Huh-7, 48 h; outline: as §2
Hepatitis C virus [7] = experiment: Antiviral activity against Hepatitis C virus subtype 1b expressing NS3 R155G mutant infected in HuH7 cells after 48 hrs by luciferase reporter assay; format: functional, organism-based, Hepacivirus hominis; conditions: genotype 1b, Huh-7, 48 h; outline: as §2
Hepatitis C virus [8] = experiment: Ratio of EC50 for Hepatitis C virus subtype 1b expressing NS3 F43S and Q80R mutant to EC50 for Hepatitis C virus subtype 1b expressing WT NS3 infected in HuH7 cells after 48 hrs by luciferase reporter assay; format: functional, Hepacivirus hominis, genotype 1b, Huh-7; outline: as §1
Hepatitis C virus [9] = experiment: Ratio of EC50 for Hepatitis C virus subtype 1b expressing NS3 R155K mutant to EC50 for Hepatitis C virus subtype 1b expressing WT NS3 infected in HuH7 cells after 48 hrs by luciferase reporter assay; format: functional, Hepacivirus hominis, genotype 1b, Huh-7; outline: as §1
Hepatitis C virus [10] = experiment: Ratio of EC50 for Hepatitis C virus subtype 1b expressing NS3 A156T mutant to EC50 for Hepatitis C virus subtype 1b expressing WT NS3 infected in HuH7 cells after 48 hrs by luciferase reporter assay; format: functional, Hepacivirus hominis, genotype 1b, Huh-7; outline: as §2
Hepatitis C virus [11] = experiment: Antiviral activity against Hepatitis C virus subtype 1b expressing NS3 V36A mutant infected in HuH7 cells after 48 hrs by luciferase reporter assay; format: functional, organism-based, Hepacivirus hominis; conditions: genotype 1b, Huh-7, 48 h; outline: as §2
Hepatitis C virus [12] = experiment: Ratio of EC50 for Hepatitis C virus subtype 1b expressing NS3 D168H mutant to EC50 for Hepatitis C virus subtype 1b expressing WT NS3 infected in HuH7 cells after 48 hrs by luciferase reporter assay; format: functional, Hepacivirus hominis, genotype 1b, Huh-7; outline: as §1
Hepatitis C virus [13] = experiment: Ratio of EC50 for Hepatitis C virus subtype 1b expressing NS3 D168T mutant to EC50 for Hepatitis C virus subtype 1b expressing WT NS3 infected in HuH7 cells after 48 hrs by luciferase reporter assay; format: functional, Hepacivirus hominis, genotype 1b, Huh-7; outline: as §1
Hepatitis C virus [14] = experiment: Antiviral activity against Hepatitis C virus subtype 1b expressing NS3 D168H mutant infected in HuH7 cells after 48 hrs by luciferase reporter assay; format: functional, organism-based, Hepacivirus hominis; conditions: genotype 1b, Huh-7, 48 h; outline: as §2
Hepatitis C virus [15] = experiment: Ratio of EC50 for Hepatitis C virus subtype 1b expressing NS3 Q80R and D168A mutant to EC50 for Hepatitis C virus subtype 1b expressing WT NS3 infected in HuH7 cells after 48 hrs by luciferase reporter assay; format: functional, Hepacivirus hominis, genotype 1b, Huh-7; outline: as §1
Hepatitis C virus [16] = experiment: Ratio of EC50 for Hepatitis C virus subtype 1b expressing NS3 F43V mutant to EC50 for Hepatitis C virus subtype 1b expressing WT NS3 infected in HuH7 cells after 48 hrs by luciferase reporter assay; format: functional, Hepacivirus hominis, genotype 1b, Huh-7; outline: as §1
Hepatitis C virus [17] = experiment: Antiviral activity against Hepatitis C virus subtype 1b expressing NS3 A156S mutant infected in HuH7 cells after 48 hrs by luciferase reporter assay; format: functional, organism-based, Hepacivirus hominis; conditions: genotype 1b, Huh-7, 48 h; outline: as §2
Hepatitis C virus [18] = experiment: Antiviral activity against Hepatitis C virus subtype 1b expressing NS3 Q80G mutant infected in HuH7 cells after 48 hrs by luciferase reporter assay; format: functional, organism-based, Hepacivirus hominis; conditions: genotype 1b, Huh-7, 48 h; outline: as §2
Hepatitis C virus [19] = experiment: Ratio of EC50 for Hepatitis C virus subtype 1b expressing NS3 V36L mutant to EC50 for Hepatitis C virus subtype 1b expressing WT NS3 infected in HuH7 cells after 48 hrs by luciferase reporter assay; format: functional, Hepacivirus hominis, genotype 1b, Huh-7; outline: as §1
Hepatitis C virus [20] = experiment: Antiviral activity against Hepatitis C virus subtype 1b expressing NS3 D168T mutant infected in HuH7 cells after 48 hrs by luciferase reporter assay; format: functional, organism-based, Hepacivirus hominis; conditions: genotype 1b, Huh-7, 48 h; outline: as §2
Hepatitis C virus [21] = experiment: Antiviral activity against Hepatitis C virus subtype 1b expressing NS3 D168A mutant infected in HuH7 cells after 48 hrs by luciferase reporter assay; format: functional, organism-based, Hepacivirus hominis; conditions: genotype 1b, Huh-7, 48 h; outline: as §2
Hepatitis C virus [22] = experiment: Antiviral activity against Hepatitis C virus subtype 1b expressing NS3 V36L mutant infected in HuH7 cells after 48 hrs by luciferase reporter assay; format: functional, organism-based, Hepacivirus hominis; conditions: genotype 1b, Huh-7, 48 h; outline: as §2
Hepatitis C virus [23] = experiment: Ratio of EC50 for Hepatitis C virus subtype 1b expressing NS3 R155G mutant to EC50 for Hepatitis C virus subtype 1b expressing WT NS3 infected in HuH7 cells after 48 hrs by luciferase reporter assay; format: functional, Hepacivirus hominis, genotype 1b, Huh-7; outline: as §1
Hepatitis C virus [24] = experiment: Ratio of EC50 for Hepatitis C virus subtype 1b expressing NS3 D168E mutant to EC50 for Hepatitis C virus subtype 1b expressing WT NS3 infected in HuH7 cells after 48 hrs by luciferase reporter assay; format: functional, Hepacivirus hominis, genotype 1b, Huh-7; outline: as §1
Hepatitis C virus [25] = experiment: Antiviral activity against Hepatitis C virus subtype 1b expressing NS3 R109K mutant infected in HuH7 cells after 48 hrs by luciferase reporter assay; format: functional, organism-based, Hepacivirus hominis; conditions: genotype 1b, Huh-7, 48 h; outline: as §2
Hepatitis C virus [26] = experiment: Antiviral activity against Hepatitis C virus subtype 1b expressing NS3 R155I mutant infected in HuH7 cells after 48 hrs by luciferase reporter assay; format: functional, organism-based, Hepacivirus hominis; conditions: genotype 1b, Huh-7, 48 h; outline: as §2
Hepatitis C virus [27] = experiment: Ratio of EC50 for Hepatitis C virus subtype 1b expressing NS3 T54S mutant to EC50 for Hepatitis C virus subtype 1b expressing WT NS3 infected in HuH7 cells after 48 hrs by luciferase reporter assay; format: functional, Hepacivirus hominis, genotype 1b, Huh-7; outline: as §1
Hepatitis C virus [28] = experiment: Ratio of EC50 for Hepatitis C virus subtype 1b expressing NS3 Q80L mutant to EC50 for Hepatitis C virus subtype 1b expressing WT NS3 infected in HuH7 cells after 48 hrs by luciferase reporter assay; format: functional, Hepacivirus hominis, genotype 1b, Huh-7; outline: as §1
Hepatitis C virus [29] = experiment: Antiviral activity against Hepatitis C virus subtype 1b expressing NS3 S138T mutant infected in HuH7 cells after 48 hrs by luciferase reporter assay; format: functional, organism-based, Hepacivirus hominis; conditions: genotype 1b, Huh-7, 48 h; outline: as §2
Hepatitis C virus [30] = experiment: Antiviral activity against Hepatitis C virus subtype 1b expressing NS3 D168Y mutant infected in HuH7 cells after 48 hrs by luciferase reporter assay; format: functional, organism-based, Hepacivirus hominis; conditions: genotype 1b, Huh-7, 48 h; outline: as §2
Hepatitis C virus [31] = experiment: Ratio of EC50 for Hepatitis C virus subtype 1b expressing NS3 R109K mutant to EC50 for Hepatitis C virus subtype 1b expressing WT NS3 infected in HuH7 cells after 48 hrs by luciferase reporter assay; format: functional, Hepacivirus hominis, genotype 1b, Huh-7; outline: as §1

SMILES: CC(C)(C)NC(=O)N[C@H](C(=O)N1C[C@H]2[C@@H]([C@H]1C(=O)NC(CC1CCC1)C(=O)C(N)=O)C2(C)C)C(C)(C)C (some centres not stated) [BOCEPREVIR]
- Ratio EC50 (Hepatitis C virus [1]): 1.1
- pEC50 (Hepatitis C virus [2]): 5.14
- pEC50 (Hepatitis C virus [3]): 6.48
- Ratio EC50 (Hepatitis C virus [4]): 0.7
- Ratio EC50 (Hepatitis C virus [5]): 2.4
- pEC50 (Hepatitis C virus [6]): 7.07
- pEC50 (Hepatitis C virus [7]): 5.35
- Ratio EC50 (Hepatitis C virus [8]): 7.4
- Ratio EC50 (Hepatitis C virus [9]): 4.7
- Ratio EC50 (Hepatitis C virus [10]): 65
- pEC50 (Hepatitis C virus [11]): 5.84
- Ratio EC50 (Hepatitis C virus [12]): 0.7
- Ratio EC50 (Hepatitis C virus [13]): 1.1
- pEC50 (Hepatitis C virus [14]): 7.14
- Ratio EC50 (Hepatitis C virus [15]): 0.5
- Ratio EC50 (Hepatitis C virus [16]): 2.4
- pEC50 (Hepatitis C virus [17]): 6.28
- pEC50 (Hepatitis C virus [18]): 6.90
- Ratio EC50 (Hepatitis C virus [19]): 1.6
- pEC50 (Hepatitis C virus [20]): 6.52
- pEC50 (Hepatitis C virus [21]): 7.00
- pEC50 (Hepatitis C virus [22]): 6.96
- Ratio EC50 (Hepatitis C virus [23]): 20
- Ratio EC50 (Hepatitis C virus [24]): 0.8
- pEC50 (Hepatitis C virus [25]): 7.48
- pEC50 (Hepatitis C virus [26]): 5.27
- Ratio EC50 (Hepatitis C virus [27]): 8.5
- Ratio EC50 (Hepatitis C virus [28]): 0.9
- pEC50 (Hepatitis C virus [29]): 7.80
- pEC50 (Hepatitis C virus [30]): 6.71
- Ratio EC50 (Hepatitis C virus [31]): 1

SMILES: COc1ccc2c(O[C@@H]3C[C@H]4C(=O)N[C@]5(C(=O)O)C[C@H]5/C=C\CCCCC[C@H](NC(=O)OC5CCCC5)C(=O)N4C3)cc(-c3csc(NC(C)C)n3)nc2c1 [CILUPREVIR]
- Ratio EC50 (Hepatitis C virus [1]): 0.5
- pEC50 (Hepatitis C virus [2]): 5.97
- pEC50 (Hepatitis C virus [3]): 9.00
- Ratio EC50 (Hepatitis C virus [4]): 339
- Ratio EC50 (Hepatitis C virus [5]): 2488
- pEC50 (Hepatitis C virus [6]): 8.85
- pEC50 (Hepatitis C virus [7]): 6.00
- Ratio EC50 (Hepatitis C virus [8]): 0.6
- Ratio EC50 (Hepatitis C virus [9]): 496
- Ratio EC50 (Hepatitis C virus [10]): 1344
- pEC50 (Hepatitis C virus [11]): 9.00
- Ratio EC50 (Hepatitis C virus [12]): 263
- Ratio EC50 (Hepatitis C virus [13]): 844
- pEC50 (Hepatitis C virus [14]): 6.67
- Ratio EC50 (Hepatitis C virus [15]): 1827
- Ratio EC50 (Hepatitis C virus [16]): 0.5
- pEC50 (Hepatitis C virus [17]): 8.77
- pEC50 (Hepatitis C virus [18]): 8.52
- Ratio EC50 (Hepatitis C virus [19]): 1
- pEC50 (Hepatitis C virus [20]): 6.28
- pEC50 (Hepatitis C virus [21]): 6.52
- pEC50 (Hepatitis C virus [22]): 8.85
- Ratio EC50 (Hepatitis C virus [23]): 811
- Ratio EC50 (Hepatitis C virus [24]): 65
- pEC50 (Hepatitis C virus [25]): 8.85
- pEC50 (Hepatitis C virus [26]): 7.54
- Ratio EC50 (Hepatitis C virus [27]): 1.9
- Ratio EC50 (Hepatitis C virus [28]): 1.2
- pEC50 (Hepatitis C virus [29]): 9.30
- pEC50 (Hepatitis C virus [30]): 5.68
- Ratio EC50 (Hepatitis C virus [31]): 0.7
